Test results reported in PMC11742495 (Breast Cancer Research : BCR, 2025).
Where a chain is given by its changes, count along the chain named. Where two headings read alike, the source gives them in different places. Each block holds one compound with its values, some of them ahead of it.

How the values were obtained:
[1] = molecular target: T1, Y537S ERα-SRC3 interaction (Homo sapiens, UniProt P03372, Y537S); assay: cell-based; assay type: cell-based; conditions: for IC50: 1 nM E2, 48 h
T1 sequence (P03372 1-595 Y537S): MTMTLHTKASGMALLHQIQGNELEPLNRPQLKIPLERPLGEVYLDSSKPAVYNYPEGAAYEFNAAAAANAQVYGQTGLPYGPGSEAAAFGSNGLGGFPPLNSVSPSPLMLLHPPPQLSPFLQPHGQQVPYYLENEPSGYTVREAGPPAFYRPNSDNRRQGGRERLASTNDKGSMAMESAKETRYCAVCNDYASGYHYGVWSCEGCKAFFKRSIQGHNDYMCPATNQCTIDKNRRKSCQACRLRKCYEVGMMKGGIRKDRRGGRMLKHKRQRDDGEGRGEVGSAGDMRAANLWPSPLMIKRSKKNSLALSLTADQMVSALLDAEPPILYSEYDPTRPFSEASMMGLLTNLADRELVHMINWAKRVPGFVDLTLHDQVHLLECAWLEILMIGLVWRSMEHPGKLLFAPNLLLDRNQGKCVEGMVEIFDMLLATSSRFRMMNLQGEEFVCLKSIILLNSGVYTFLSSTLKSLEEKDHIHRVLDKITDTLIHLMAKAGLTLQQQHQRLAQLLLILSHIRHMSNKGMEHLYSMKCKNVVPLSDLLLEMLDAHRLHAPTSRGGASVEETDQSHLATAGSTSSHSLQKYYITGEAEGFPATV

[2] = tested on: endometrium; assay: Uterine SERM agonist study; assay type: in vivo, BALB/c mice; conditions: ovariectomized mice, three days of treatment, with and without E2
How it was run: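 Adult ovariectomized BALB/c mice were randomized to 8 groups and dosed once daily for 3 consecutive days. Treatments: vehicle (0.2% Tween 80/0.5% CMC); E2 (0.1 mL of 0.1 µg/mL in 95% cottonseed oil/5% ethanol); test compound 50 mg/kg orally; reference SERM 50 mg/kg in vehicle; reference SERD 25 mg/kg in cottonseed oil/ethanol. Each active arm was run ± E2. Uteri were weighed, formalin-fixed, embedded and H&E-stained.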

[3] = molecular target: T2, WT ERα-SRC3 interaction (Homo sapiens, UniProt P03372); assay: cell-based; conditions: 1 nM E2, 48 h
T2 sequence (P03372 1-595): T1 sequence (P03372 1-595 Y537S) with S537Y

[4] = tested on: heterozygous, luciferase-tagged Y537S ESR1 MCF7 xenograft; assay: Comparative murine xenograft study T6I-29-1A vs ICI; assay type: in vivo, NOD/SCID mice
[5] = cited from earlier work
[6] = difference between WT-SRC3 and Y537S-SRC3
[7] = 25 mg/kg, T6I-29-1A IP five times per week, ICI SC once per week, vs vehicle

SMILES: C[C@@H]1Cc2c([nH]c3ccccc23)[C@@H](c2c(F)cc(NC3CN(CCCF)C3)cc2F)N1CC(F)(F)CO [Gir, giredestrant]
IC50 ([3]; WT-SRC3 IC50 ± StDev): 0.68 ± 0.25 nM | IC50 ([3]; WT-SRC3 Log(IC50) ± StDev): 0.676 nM | IC50 ([1]; Y537S-SRC3 IC50 ± StDev): 47.6 ± 11.4 nM | IC50 ([1]; Y537S-SRC3 Log(IC50) ± StDev): 47.9 nM | ΔIC50 [1, 6]: 46.95

SMILES: C[C@]12CC[C@@H]3c4ccc(O)cc4C[C@@H](CCCCCCCCC[S+]([O-])CCCC(F)(F)C(F)(F)F)[C@H]3[C@@H]1CC[C@@H]2O (stereo partly shown) [ICI, fulvestrant]
tumor bioluminescent signal (IVIS) vs vehicle ([4]; 25 mg/kg SC once per week): no significant difference in bioluminescent signal | final uterine weights ([4]; 25 mg/kg, T6I-29-1A IP five times per week, ICI SC once per week): significantly decreased final uterine weights | survival [4, 7]: significantly prolonged | tumor growth (digital caliper) [4, 7]: significantly blunted tumor growth | ER target gene expression in tumors (RT-qPCR) ([4]; no significance noted): heightened | endometrium thickness [2]: diminished the thickness

SMILES: CC/C(=C(\c1ccccc1)c1ccc(OCCN(C)C)cc1)c1ccccc1 [tamoxifen]
protein binding [5]: greater than 98%

Second part, the compound after the results:

ΔIC50 [1]: 44.67
SMILES: C[C@@H]1Cc2c(ccc3[nH]ncc23)[C@@H](c2ccc(NC3CN(CCCF)C3)cn2)N1CC(F)(F)F [Cam, camizestrant]

endometrium thickness [2]: significantly increased width
SMILES: CC/C(=C(\c1ccc(O)cc1)c1ccc(OCCN(C)C)cc1)c1ccccc1 [Compound 4OHT, 4-hydroxytamoxifen]

ΔIC50 [1, 6]: 9.59
SMILES: Oc1ccc2c(c1)CC[C@H](c1ccccc1)[C@@H]2c1ccc(OCCN2CCCC2)cc1 [Laso, lasofoxifene]

ΔIC50 [1, 6]: 3560.03
SMILES: CCNCCc1ccc(CN(CC)c2cc(OC)ccc2[C@@H]2CCc3cc(O)ccc3C2)cc1 [Rad1901, elacestrant]
